Seven compounds from ChEMBL document CHEMBL1649494, “Hypersusceptibility to azole antifungals in a clinical isolate of Candida glabrata with reduced aerobic growth” (2009) can be followed below.

Converted amounts (≈) assume the structure as drawn.

Type in all cases: functional
In assay [1] the test system is Nakaseomyces glabratus. The experiment in a line: Antifungal activity against Candida glabrata isolate 22853 at 10 ug after 48 hrs by disk diffusion method. The conditions noted are these: isolate 22853, 48 h, read-out: DIZ.
Assay [2] deals with Nakaseomyces glabratus. The assay is described as follows: Antifungal activity against Candida glabrata isolate 22852 by Etest method. A digest of the protocol: (§1)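 MIC by Etest strips on Casitone agar plates (pH 7.2, chloramphenicol-supplemented), run per manufacturer's recommendations; isolates maintained on YEPD agar by regular passage.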
In assay [3] the test system is Nakaseomyces glabratus. The assay is described as follows: Antifungal activity against Candida glabrata isolate 22852 at 10 ug after 48 hrs by disk diffusion method. The settings on record: isolate 22852, 48 h, read-out: DIZ. In general terms: Agar diffusion results depend on both activity and mobility in agar.
Assay [4] concerns Nakaseomyces glabratus. The experiment in a line: Antifungal activity against Candida glabrata isolate 21231 at 10 ug after 48 hrs by disk diffusion method. The settings on record: isolate 21231, 48 h, read-out: DIZ.
Assay [5] deals with Nakaseomyces glabratus. The experiment in a line: Antifungal activity against Candida glabrata isolate 22853 by Etest method. In a few lines: as §1
For assay [6], the system named is Nakaseomyces glabratus. The assay is described as follows: Antifungal activity against Candida glabrata isolate 21231 by Etest method. In a few lines:
as §1

The subject of assay [7] is Nakaseomyces glabratus. The experiment in a line: Antifungal activity against Candida glabrata isolate 22853 at 15 ug after 48 hrs by disk diffusion method. The conditions noted are these: isolate 22853, 48 h, read-out: DIZ.
Assay [8] relates to Nakaseomyces glabratus. The experiment in a line: Antifungal activity against Candida glabrata isolate 22852 at 15 ug after 48 hrs by disk diffusion method. The conditions noted are these: isolate 22852, 48 h, read-out: DIZ.
Assay [9] relates to Nakaseomyces glabratus. The experiment in a line: Antifungal activity against Candida glabrata isolate 21231 at 15 ug after 48 hrs by disk diffusion method. The settings on record: isolate 21231, 48 h, read-out: DIZ.

Broadly, the MIC is the lowest concentration found to suppress growth. Lower therefore signals a more susceptible organism. For `C[C@@H]1[C@H](O)[C@@H](C)/C=C/C=C/C=C/C=C/C=C/C=C/C=C/[C@H](O[C@@H]2O[C@H](C)[C@@H](O)[C@H](N)[C@@H]2O)C[C@@H]2O[C@](O)(C[C@@H](O)C[C@@H](O)[C@H](O)CC[C@@H](O)C[C@@H](O)CC(=O)O[C@H]1C)C[C@H](O)[C@H]2C(=O)O` [AMPHOTERICIN B], the zone of inhibition at 10 µg/disc with Nakaseomyces glabratus [1] came out at 31 mm; in the assay on Nakaseomyces glabratus [3], 40 mm; in the assay on Nakaseomyces glabratus [4], 27 mm. The minimum inhibitory concentration (MIC) against Nakaseomyces glabratus [2] was determined as 0.032 µg/mL (≈ 0.0346 µM); against Nakaseomyces glabratus [5], 0.047 µg/mL (≈ 0.0509 µM); against Nakaseomyces glabratus [6], 0.047 µg/mL (≈ 0.0509 µM).

For the compound `Clc1ccccc1C(c1ccccc1)(c1ccccc1)n1ccnc1` [CLOTRIMAZOLE], the zone of inhibition at 10 µg/disc is 12 mm with Nakaseomyces glabratus [1], 50 mm in the assay with Nakaseomyces glabratus [3] and 25 mm in the assay with Nakaseomyces glabratus [4].

With `Clc1ccc(COC(Cn2ccnc2)c2ccc(Cl)cc2Cl)cc1` (configuration not stated) [ECONAZOLE], the zone of inhibition at 10 µg/disc was found to be 13 mm with Nakaseomyces glabratus [1], 50 mm in the assay with Nakaseomyces glabratus [3] and 25 mm in the assay with Nakaseomyces glabratus [4].

For `OC(Cn1cncn1)(Cn1cncn1)c1ccc(F)cc1F` [FLUCONAZOLE], the results for the zone of inhibition at 15 µg/disc in the assay on Nakaseomyces glabratus [7], with Nakaseomyces glabratus [8] and in the assay with Nakaseomyces glabratus [9] were 0 mm, 50 mm and 21 mm, respectively. Besides, the MIC in the assay with Nakaseomyces glabratus [2] was 0.94 µg/mL (≈ 3.07 µM); against Nakaseomyces glabratus [5], more than 256 µg/mL; with Nakaseomyces glabratus [6], 6 µg/mL (≈ 19.6 µM).

Take `CC(=O)N1CCN(c2ccc(OCC3COC(Cn4ccnc4)(c4ccc(Cl)cc4Cl)O3)cc2)CC1` (configuration not stated) [KETOCONAZOLE]: the zone of inhibition at 10 µg/disc in the assay on Nakaseomyces glabratus [1] came to 16 mm; in the assay on Nakaseomyces glabratus [3], 50 mm; in the assay on Nakaseomyces glabratus [4] it was 33 mm.

With `Clc1ccc(COC(Cn2ccnc2)c2ccc(Cl)cc2Cl)c(Cl)c1` (configuration not stated) [MICONAZOLE], the figures for the zone of inhibition at 10 µg/disc with Nakaseomyces glabratus [1], in the assay on Nakaseomyces glabratus [3] and in the assay on Nakaseomyces glabratus [4] were 0 mm, 35 mm and 21 mm, respectively.

For `C[C@@H](c1ncncc1F)[C@](O)(Cn1cncn1)c1ccc(F)cc1F` [VORICONAZOLE], the MIC in the assay on Nakaseomyces glabratus [2] was 0.003 µg/mL (≈ 0.00859 µM); in the assay on Nakaseomyces glabratus [5], 4 µg/mL (≈ 11.5 µM); in the assay with Nakaseomyces glabratus [6] it was 0.047 µg/mL (≈ 0.135 µM).
